Measured values: ChEMBL document CHEMBL3046106, “Synthesis and herbicidal activity of diphenyl ether derivatives containing unsaturated carboxylates” (J Agric Food Chem, 2011)

Experiments:
Type in all cases: functional
Digitaria sanguinalis [1] = test: Herbicidal activity against Digitaria sanguinalis (hairy crabgrass) at 120 g/hm2 postemergent application after 2 weeks
Outline: (§1)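 Seedlings grown 14 days in the greenhouse; plants uniform in size and stage were chosen. Test compound in acetone sprayed post-emergence at a carrier volume equivalent to 187 L/ha. Plants returned to the greenhouse and watered; untreated plants served as control. Each species scored visually two weeks after application on a 0–100 scale (0 no activity, 100 total control).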

Abutilon theophrasti [2] = test: Herbicidal activity against Abutilon theophrasti (velvetleaf) at 480 g/hm2 postemergent application after 2 weeks; outline: as §1
Echinochloa crus-galli [3] = test: Herbicidal activity against Echinochloa crus-galli (barnyard grass) at 480 g/hm2 postemergent application after 2 weeks; outline: as §1
Digitaria sanguinalis [4] = test: Herbicidal activity against Digitaria sanguinalis (hairy crabgrass) at 480 g/hm2 postemergent application after 2 weeks; outline: as §1
Abutilon theophrasti [5] = test: Herbicidal activity against Abutilon theophrasti (velvetleaf) at 30 g/hm2 postemergent application after 2 weeks; outline: as §1
Echinochloa crus-galli [6] = test: Herbicidal activity against Echinochloa crus-galli (barnyard grass) at 30 g/hm2 postemergent application after 2 weeks; outline: as §1
Digitaria sanguinalis [7] = test: Herbicidal activity against Digitaria sanguinalis (hairy crabgrass) at 30 g/hm2 postemergent application after 2 weeks; outline: as §1
Abutilon theophrasti [8] = test: Herbicidal activity against Abutilon theophrasti (velvetleaf) at 120 g/hm2 postemergent application after 2 weeks; outline: as §1
Echinochloa crus-galli [9] = test: Herbicidal activity against Echinochloa crus-galli (barnyard grass) at 120 g/hm2 postemergent application after 2 weeks; outline: as §1
Digitaria sanguinalis [10] = test: Herbicidal activity against Digitaria sanguinalis (hairy crabgrass) at 200 g/hm2 postemergent application after 2 weeks; outline: as §1
Echinochloa crus-galli [11] = test: Herbicidal activity against Echinochloa crus-galli (barnyard grass) at 1000 g/hm2 postemergent application after 2 weeks; outline: as §1
Echinochloa crus-galli [12] = test: Herbicidal activity against Echinochloa crus-galli (barnyard grass) at 40 g/hm2 postemergent application after 2 weeks; outline: as §1
Digitaria sanguinalis [13] = test: Herbicidal activity against Digitaria sanguinalis (hairy crabgrass) at 1000 g/hm2 postemergent application after 2 weeks; outline: as §1
Echinochloa crus-galli [14] = test: Herbicidal activity against Echinochloa crus-galli (barnyard grass) at 200 g/hm2 postemergent application after 2 weeks; outline: as §1
Digitaria sanguinalis [15] = test: Herbicidal activity against Digitaria sanguinalis (hairy crabgrass) at 40 g/hm2 postemergent application after 2 weeks; outline: as §1
Abutilon theophrasti [16] = test: Herbicidal activity against Abutilon theophrasti (velvetleaf) at 200 g/hm2 postemergent application after 2 weeks; outline: as §1
Abutilon theophrasti [17] = test: Herbicidal activity against Abutilon theophrasti (velvetleaf) at 1000 g/hm2 postemergent application after 2 weeks; outline: as §1
Abutilon theophrasti [18] = test: Herbicidal activity against Abutilon theophrasti (velvetleaf) at 40 g/hm2 postemergent application after 2 weeks; outline: as §1

SMILES	Activity (Digitaria sanguinalis [1])	Activity (Abutilon theophrasti [2])	Activity (Echinochloa crus-galli [3])	Activity (Digitaria sanguinalis [4])	Activity (Abutilon theophrasti [5])	Activity (Echinochloa crus-galli [6])	Activity (Digitaria sanguinalis [7])	Activity (Abutilon theophrasti [8])	Activity (Echinochloa crus-galli [9])	Activity (Digitaria sanguinalis [10])	Activity (Echinochloa crus-galli [11])	Activity (Echinochloa crus-galli [12])	Activity (Digitaria sanguinalis [13])	Activity (Echinochloa crus-galli [14])	Activity (Digitaria sanguinalis [15])	Activity (Abutilon theophrasti [16])	Activity (Abutilon theophrasti [17])	Activity (Abutilon theophrasti [18])
CCCOC(=O)/C=C/COC(=O)c1cc(Oc2ccc(C(F)(F)F)cc2Cl)ccc1[N+](=O)[O-]	80%	100%	70%	90%	95%	10%	70%	100%	40%									
CCOC(=O)/C=C(\C)OC(=O)c1cc(Oc2ccc(C(F)(F)F)cc2Cl)ccc1Cl										20%	95%	0%	25%	20%	10%			
CCC/C(=C\C(=O)OCC)OC(=O)c1cc(Oc2ccc(C(F)(F)F)cc2Cl)ccc1[N+](=O)[O-]										5%	35%		15%	5%		0%	0%	
CCOC(=O)/C=C(\C)COC(=O)c1cc(Oc2ccc(C(F)(F)F)cc2Cl)ccc1[N+](=O)[O-]										10%	35%	5%	20%	20%	10%	100%	100%	90%
C=C(COC(=O)c1cc(Oc2ccc(C(F)(F)F)cc2Cl)ccc1Cl)C(=O)OC										25%	75%	5%	30%	15%	10%	98%	100%	10%
C=C(C(=O)OCC)C(C)OC(=O)c1cc(Oc2ccc(C(F)(F)F)cc2Cl)ccc1[N+](=O)[O-] (stereo not drawn)										70%	30%	10%	90%	20%	25%	50%	100%	5%
CCOC(=O)/C(C)=C(\C)OC(=O)c1cc(Oc2ccc(C(F)(F)F)cc2Cl)ccc1Cl										25%	25%	0%	30%	20%	0%	90%	100%	5%
C=C(C(=O)OCC)C(C)OC(=O)c1cc(Oc2ccc(C(F)(F)F)cc2Cl)ccc1Cl (stereo not drawn)										35%	95%	0%	40%	20%	0%	75%	100%	5%
COC(=O)/C=C/COC(=O)c1cc(Oc2ccc(C(F)(F)F)cc2Cl)ccc1[N+](=O)[O-]	80%	100%	80%	90%	30%	10%	20%	95%	60%									
CCOC(=O)/C=C(/OC(=O)c1cc(Oc2ccc(C(F)(F)F)cc2Cl)ccc1[N+](=O)[O-])C(F)(F)F										0%	35%		50%	0%		0%	60%	
COC(=O)/C=C(\C)OC(=O)c1cc(Oc2ccc(C(F)(F)F)cc2Cl)ccc1[N+](=O)[O-]										80%	80%	15%	95%	50%	5%	75%	100%	25%
CCCCOC(=O)/C=C/COC(=O)c1cc(Oc2ccc(C(F)(F)F)cc2Cl)ccc1[N+](=O)[O-]	80%	95%	40%	85%	90%	10%	70%	90%	20%									
C/C(=C\C(=O)OC(C)(C)C)OC(=O)c1cc(Oc2ccc(C(F)(F)F)cc2Cl)ccc1[N+](=O)[O-]										15%	45%	5%	40%	30%	5%	50%	75%	30%
CCOC(=O)/C=C/COC(=O)c1cc(Oc2ccc(C(F)(F)F)cc2Cl)ccc1Cl										30%	85%	15%	70%	45%	20%	100%	100%	98%
CCOC(=O)/C=C(\C)OC(=O)c1cc(Oc2ccc(C(F)(F)F)cc2Cl)ccc1[N+](=O)[O-]										90%	60%	10%	98%	40%	80%	85%	100%	10%
CCOC(=O)/C(C)=C(\C)OC(=O)c1cc(Oc2ccc(C(F)(F)F)cc2Cl)ccc1[N+](=O)[O-]										50%	25%	10%	55%	15%	20%	35%	100%	0%
C=CCOC(=O)/C=C(\C)OC(=O)c1cc(Oc2ccc(C(F)(F)F)cc2Cl)ccc1[N+](=O)[O-]										5%	25%		35%	5%		0%	40%	
CC/C(=C\C(=O)OC)OC(=O)c1cc(Oc2ccc(C(F)(F)F)cc2Cl)ccc1[N+](=O)[O-]										5%	35%		15%	0%		0%	10%	
C=C(COC(=O)c1cc(Oc2ccc(C(F)(F)F)cc2Cl)ccc1Cl)C(=O)OCCC										30%	75%	5%	35%	10%	10%	100%	100%	20%
CC(C)OC(=O)/C=C/COC(=O)c1cc(Oc2ccc(C(F)(F)F)cc2Cl)ccc1[N+](=O)[O-]	85%	100%	80%	90%	80%	30%	80%	95%	60%									
C=C(COC(=O)c1cc(Oc2ccc(C(F)(F)F)cc2Cl)ccc1Cl)C(=O)OCC										70%	90%	10%	95%	20%	40%	100%	100%	30%
COCCOC(=O)/C=C(\C)OC(=O)c1cc(Oc2ccc(C(F)(F)F)cc2Cl)ccc1[N+](=O)[O-]										35%	80%	20%	75%	30%	30%	100%	100%	98%
